The record followed here is ChEMBL document CHEMBL3244366, “Synthesis and biochemical evaluation of inhibitors of estrogen biosynthesis” (J Med Chem, 1978).

For data set [1], the target named is T1, Aromatase (Homo sapiens, UniProt P11511).
T1 sequence (P11511 whole entry): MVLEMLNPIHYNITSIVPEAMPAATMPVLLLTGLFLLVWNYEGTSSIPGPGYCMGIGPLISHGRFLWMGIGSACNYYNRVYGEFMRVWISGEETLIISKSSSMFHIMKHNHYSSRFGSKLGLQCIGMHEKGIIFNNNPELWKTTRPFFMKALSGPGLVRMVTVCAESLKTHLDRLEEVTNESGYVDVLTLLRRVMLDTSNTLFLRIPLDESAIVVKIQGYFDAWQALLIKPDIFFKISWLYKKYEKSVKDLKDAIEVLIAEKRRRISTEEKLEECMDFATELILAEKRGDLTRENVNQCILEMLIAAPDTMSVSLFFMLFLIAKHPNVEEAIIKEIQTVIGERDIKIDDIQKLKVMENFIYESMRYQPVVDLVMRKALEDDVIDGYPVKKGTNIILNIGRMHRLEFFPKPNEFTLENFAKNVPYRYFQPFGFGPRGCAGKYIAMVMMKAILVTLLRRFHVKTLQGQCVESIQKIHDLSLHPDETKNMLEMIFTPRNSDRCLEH
The data set can be described thus: Inhibition of human placental microsomal aromatase assessed as inhibition of [C14]estrone/[C14]estradiol formation using 1.25 uM [C14]androstenedione substrate at 12.5 uM by liquid scintillation counting. In outline: (§1)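 Screen, run in duplicate: [14C]androstenedione 1.25 μM with inhibitor at 6.25 or 12.5 μM, human placental microsomes (0.25 mg protein/3.0 mL), NADPH-generating system (NADP+ 1.71 mM, glucose 6-phosphate 2.85 mM, G6PDH) in 0.1 M phosphate pH 7.0. 5 min preincubation, then 15.0 min at 37 °C; estrogens separated on alumina TLC and counted; expressed as percent inhibition versus uninhibited controls.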

Data set [2] deals with T1, Aromatase. The data set can be described thus: Inhibition of human placental microsomal aromatase assessed as inhibition of [C14]estrone/[C14]estradiol formation using 1.25 uM [C14]androstenedione substrate at 6.25 uM by liquid scintillation counting. Put shortly:
as §1

Data set [3] has as its target T1, Aromatase. The data set can be described thus: Apparent inhibition of human placental microsomal aromatase assessed as [C14]estrone/[C14]estradiol formation using 0.075 to 0.515 uM [C14]androstenedione substrate by liquid scintillation counting. Conditions: read-out: Ki(app); call rule not given here. In outline: (§2)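 Twice-washed human term placental microsomes (0.25 mg protein) in 3.5 mL 0.1 M sodium phosphate pH 7.0 with NADP+ 1.71 mM, glucose 6-phosphate 2.85 mM, G6PDH 1.0 unit; [14C]androstenedione 0.075–0.515 μM plus one inhibitor level; 37 °C, 8.0 min (<10% product). Estrogens extracted with ethyl acetate, alumina TLC, counted; duplicates; apparent Ki and inhibition type from weighted Lineweaver-Burk.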

The target of data set [4] is T1, Aromatase. Nature of the data set: Competitive inhibition of human placental microsomal aromatase assessed as [C14]estrone/[C14]estradiol formation using [C14]androstenedione substrate by liquid scintillation counting. In outline: as §2

Structures are written as SMILES. pKi: −log10 of the molar value.

For orientation: inhibition means the percentage by which the read-out fell short of the control. As a reminder, the pKi is the Ki on a negative log10 scale, so that one unit is a factor of ten. Consider `C[C@]12CCC(=O)C=C1C[C@@H](SCCc1ccccc1)[C@@H]1[C@@H]2CC[C@]2(C)C(=O)CC[C@@H]12`, for which the inhibition at 12.5 µM on Aromatase [1] turned out to be 82.8%. Moreover, at Aromatase [2], the inhibition at 6.25 µM came out at 75.7%. The pKi at Aromatase [3] is 7.21. In addition, on Aromatase [4], the “inhibition (INH)” value was “Active”.
Taken in the same sequence, the figures for `C[C@]12CCC(=O)C=C1C[C@@H](Sc1ccc(N)cc1)[C@@H]1[C@@H]2CC[C@]2(C)C(=O)CC[C@@H]12` were 95%, 55.6%, 7.74 and “Active”.
In the case of `C[C@]12CCC(=O)C=C1C[C@@H](SCc1ccccc1)[C@@H]1[C@@H]2CC[C@]2(C)C(=O)CC[C@@H]12`, the inhibition at 12.5 µM on Aromatase [1] amounted to 84.1%. Also, the inhibition at 6.25 µM at Aromatase [2] is 66.7%. In addition, on Aromatase [3], the pKi is 7.16. For the same compound, the “inhibition (INH)” value at Aromatase [4] is given as “Active”.
With `CCCCS[C@@H]1CC2=CC(=O)CC[C@]2(C)[C@H]2CC[C@]3(C)C(=O)CC[C@H]3[C@H]12`, the inhibition at 12.5 µM at Aromatase [1] was 74.1%. Also, the inhibition at 6.25 µM on Aromatase [2] was determined as 62.4%. Further, the negative-log Ki (pKi) on Aromatase [3] was 7.24. The “inhibition (INH)” value at Aromatase [4] is recorded as “Active”.
Consider `C[C@]12CCC(=O)C=C1C[C@@H](SCCCc1ccccc1)[C@@H]1[C@@H]2CC[C@]2(C)C(=O)CC[C@@H]12`, for which, at Aromatase [1], the inhibition at 12.5 µM turned out to be 66.4%. Further, at Aromatase [2], the inhibition at 6.25 µM is 68.4%.
For `C[C@]12CCC(=O)C=C1C[C@@H](Sc1ccccc1)[C@@H]1[C@@H]2CC[C@]2(C)C(=O)CC[C@@H]12`, on Aromatase [1], the inhibition at 12.5 µM is 46.7%. Besides, the inhibition at 6.25 µM at Aromatase [2] worked out at 45.3%.
In the case of `COc1ccc(CS[C@@H]2CC3=CC(=O)CC[C@]3(C)[C@H]3CC[C@]4(C)C(=O)CC[C@H]4[C@H]23)cc1`, the inhibition at 12.5 µM on Aromatase [1] amounted to 63%. Further, the inhibition at 6.25 µM on Aromatase [2] worked out at 64%. Besides, the pKi at Aromatase [3] is 7.51. In addition, the “inhibition (INH)” value at Aromatase [4] is on record as “Active”.
Regarding `CCN(CC)c1ccc(CS[C@H]2CC(=O)C=C3CC[C@@H]4[C@H](CC[C@]5(C)C(=O)CC[C@@H]45)[C@]32C)cc1`, on Aromatase [1], the inhibition at 12.5 µM is 36.3%. For the same compound, the inhibition at 6.25 µM at Aromatase [2] stood at 32.2%.
`C[C@@]12C(=CC(=O)C[C@@H]1SCc1ccccc1)CC[C@@H]1[C@@H]2CC[C@]2(C)C(=O)CC[C@@H]12`: the inhibition at 12.5 µM at Aromatase [1] was 15.5%. Further, the inhibition at 6.25 µM on Aromatase [2] was found to be 20.8%.
`CCN(CC)c1ccc(CS[C@@H]2CC3=CC(=O)CC[C@]3(C)[C@H]3CC[C@]4(C)C(=O)CC[C@H]4[C@H]23)cc1`: the inhibition at 12.5 µM at Aromatase [1] amounted to 42.3%. In addition, on Aromatase [2], the inhibition at 6.25 µM turned out to be 45.1%.
In the case of `C[C@@]12C(=CC(=O)C[C@@H]1Sc1ccccc1)CC[C@@H]1[C@@H]2CC[C@]2(C)C(=O)CC[C@@H]12`, at Aromatase [1], the inhibition at 12.5 µM stood at 24.2%. For the same compound, the inhibition at 6.25 µM on Aromatase [2] is 21.2%.
With `CCOC(=O)CS[C@@H]1CC2=CC(=O)CC[C@]2(C)[C@H]2CC[C@]3(C)C(=O)CC[C@H]3[C@H]12`, at Aromatase [1], the inhibition at 12.5 µM was found to be 72.4%.
Regarding `COc1ccc(S[C@@H]2CC3=CC(=O)CC[C@]3(C)[C@H]3CC[C@]4(C)C(=O)CC[C@H]4[C@H]23)cc1`, the inhibition at 12.5 µM at Aromatase [1] came to 64.9%. Besides, the inhibition at 6.25 µM at Aromatase [2] came to 35.3%.
